# Reference: ChEMBL document CHEMBL4689842, “EUbOPEN Chemogenomics Library wave 1” (2021)
# Values joined by “and” are separate entries in the source; they are usually repeats but may differ in a detail not shown here. Equal values may be shown once.
# Test system: U2OS
# Assay: Multiplex assay against U2OS
# Format: toxicity, cell-based
# Details: human
# In short: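 Tubulin, mitochondrial-mass and membrane-permeability phenotypes are per cents of healthy-nucleus cells. Cells were gated by CellPathfinder machine learning into Hoechst high-intensity objects or normal cells, normal cells into healthy, pyknosed or fragmented nuclei, and pyknosed cells into mitotic or apoptotic. Before that, live cells stained at seeding with Hoechst33342, BioTracker Green Microtubule Cytoskeleton Dye, MitoTracker Red and Annexin V Alexa Fluor 680 were imaged on a CQ1 microscope at 37°C and 5% CO2 after compound addition.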
# [1] = 12 h, 1 µM, compound concentration 1 uM, replicate 1
# [2] = 12 h, 1 µM, compound concentration 1 uM, replicate 2
# [3] = 12 h, 10 µM, compound concentration 10 uM, replicate 1
# [4] = 12 h, 10 µM, compound concentration 10 uM, replicate 2
# [5] = 24 h, 1 µM, compound concentration 1 uM, replicate 1
# [6] = 24 h, 1 µM, compound concentration 1 uM, replicate 2
# [7] = 24 h, 10 µM, compound concentration 10 uM, replicate 1
# [8] = 24 h, 10 µM, compound concentration 10 uM, replicate 2
# [9] = 48 h, 10 µM, compound concentration 10 uM, replicate 1
# [10] = 48 h, 10 µM, compound concentration 10 uM, replicate 2
structure (smiles),measurement,setting,value
CN[C@@H]1C[C@H]2O[C@@](C)([C@@H]1OC)n1c3ccccc3c3c4c(c5c6ccccc6n2c5c31)C(=O)NC4 [STAUROSPORINE],Population Apoptotic (%),[1],53%
same,Population Fragmented Nuclei (%),[1],47%
same,Population Healthy Nuclei (%),[1],12%
same,Population Hoechst High Intensity Objects (%),[1],4%
same,Population Membrane Permeable-Phenotype (%),[1],89%
same,Population Mitochondria Different-Phenotype (%),[1],57%
same,Population Mitotic Cells (%),[1],46%
same,Population Normal (%),[1],95%
same,Population Pyknosed Nuclei (%),[1],40%
same,Population Tubulin-Different-Phenotype (%),[1],89%
same,Population Apoptotic (%),[2],62%
same,Population Fragmented Nuclei (%),[2],65%
same,Population Healthy Nuclei (%),[2],3%
same,Population Hoechst High Intensity Objects (%),[2],7%
same,Population Membrane Permeable-Phenotype (%),[2],100%
same,Population Mitochondria Different-Phenotype (%),[2],83%
same,Population Mitotic Cells (%),[2],37%
same,Population Normal (%),[2],92%
same,Population Pyknosed Nuclei (%),[2],30%
same,Population Tubulin-Different-Phenotype (%),[2],91%
same,Population Apoptotic (%),[3],51% and 87% and 83%
same,Population Fragmented Nuclei (%),[3],45% and 41% and 40%
same,Population Healthy Nuclei (%),[3],5% and 0% and 1%
same,Population Hoechst High Intensity Objects (%),[3],6% and 7% and 3%
same,Population Membrane Permeable-Phenotype (%),[3],94% and 100% and 71%
same,Population Mitochondria Different-Phenotype (%),[3],50% and 100% and 85%
same,Population Normal (%),[3],93% and 92% and 96%
same,Population Pyknosed Nuclei (%),[3],48% and 57% and 58%
same,Population Tubulin-Different-Phenotype (%),[3],94% and 100%
same,Population Apoptotic (%),[4],86% and 56% and 73%
same,Population Fragmented Nuclei (%),[4],26% and 64% and 42%
same,Population Healthy Nuclei (%),[4],15% and 6% and 12%
same,Population Hoechst High Intensity Objects (%),[4],15% and 8%
same,Population Membrane Permeable-Phenotype (%),[4],95% and 84%
same,Population Mitochondria Different-Phenotype (%),[4],75% and 71% and 84%
same,Population Normal (%),[4],84% and 91%
same,Population Pyknosed Nuclei (%),[4],29% and 45%
same,Population Tubulin-Different-Phenotype (%),[4],91% and 92%
same,Population Apoptotic (%),[5],93%
same,Population Fragmented Nuclei (%),[5],34%
same,Population Healthy Nuclei (%),[5],22%
same,Population Hoechst High Intensity Objects (%),[5],14%
same,Population Membrane Permeable-Phenotype (%),[5],96%
same,Population Mitochondria Different-Phenotype (%),[5],56%
same,Population Mitotic Cells (%),[5],6%
same,Population Normal (%),[5],85%
same,Population Pyknosed Nuclei (%),[5],42%
same,Population Tubulin-Different-Phenotype (%),[5],92%
same,Population Apoptotic (%),[6],94%
same,Population Fragmented Nuclei (%),[6],58%
same,Population Healthy Nuclei (%),[6],10%
same,Population Hoechst High Intensity Objects (%),[6],13%
same,Population Membrane Permeable-Phenotype (%),[6],95%
same,Population Mitochondria Different-Phenotype (%),[6],66%
same,Population Mitotic Cells (%),[6],5%
same,Population Normal (%),[6],86%
same,Population Pyknosed Nuclei (%),[6],31%
same,Population Tubulin-Different-Phenotype (%),[6],91%
same,Population Apoptotic (%),[7],93% and 90% and 94%
same,Population Fragmented Nuclei (%),[7],48% and 46% and 38%
same,Population Healthy Nuclei (%),[7],0% and 15%
same,Population Hoechst High Intensity Objects (%),[7],5% and 11%
same,Population Mitochondria Different-Phenotype (%),[7],50% and 45%
same,Population Mitotic Cells (%),[7],6% and 9% and 5%
same,Population Normal (%),[7],94% and 88%
same,Population Pyknosed Nuclei (%),[7],50% and 52% and 45%
same,Population Tubulin-Different-Phenotype (%),[7],50% and 100% and 94%
same,Population Apoptotic (%),[8],88% and 96% and 77%
same,Population Hoechst High Intensity Objects (%),[8],27% and 26%
same,Population Membrane Permeable-Phenotype (%),[8],95% and 92%
same,Population Mitochondria Different-Phenotype (%),[8],95% and 69% and 92%
same,Population Normal (%),[8],72% and 73%
same,Population Pyknosed Nuclei (%),[8],36% and 23% and 38%
same,Population Tubulin-Different-Phenotype (%),[8],95% and 92%
same,Population Apoptotic (%),[9],95%
same,Population Fragmented Nuclei (%),[9],51% and 55%
same,Population Healthy Nuclei (%),[9],0%
same,Population Hoechst High Intensity Objects (%),[9],7% and 11%
same,Population Mitochondria Different-Phenotype (%),[9],66% and 100%
same,Population Mitotic Cells (%),[9],4%
same,Population Normal (%),[9],92% and 88%
same,Population Pyknosed Nuclei (%),[9],47% and 43%
same,Population Tubulin-Different-Phenotype (%),[9],100%
same,Population Apoptotic (%),[10],89% and 100%
same,Population Fragmented Nuclei (%),[10],22% and 13%
same,Population Healthy Nuclei (%),[10],49% and 56%
same,Population Hoechst High Intensity Objects (%),[10],18% and 25%
same,Population Mitochondria Different-Phenotype (%),[10],96% and 92%
same,Population Mitotic Cells (%),[10],10% and 0%
same,Population Normal (%),[10],81% and 74%
same,Population Pyknosed Nuclei (%),[10],28% and 30%
same,Population Tubulin-Different-Phenotype (%),[10],96% and 92%
Cl.O=C(c1ccc(Nc2nccc(-c3cc4ccccc4s3)n2)cc1)N1CCC(N2CCCC2)CC1,Population Apoptotic (%),[1],31%
same,Population Fragmented Nuclei (%),[1],8%
same,Population Healthy Nuclei (%),[1],80%
same,Population Hoechst High Intensity Objects (%),[1],1%
same,Population Membrane Permeable-Phenotype (%),[1],18%
same,Population Mitochondria Different-Phenotype (%),[1],11%
same,Population Mitotic Cells (%),[1],68%
same,Population Normal (%),[1],98%
same,Population Pyknosed Nuclei (%),[1],11%
same,Population Tubulin-Different-Phenotype (%),[1],18%
same,Total Cell Count,[1],145
same,Population Apoptotic (%),[2],0%
same,Population Fragmented Nuclei (%),[2],20%
same,Population Healthy Nuclei (%),[2],75%
same,Population Hoechst High Intensity Objects (%),[2],25%
same,Population Membrane Permeable-Phenotype (%),[2],13%
same,Population Mitochondria Different-Phenotype (%),[2],19%
same,Population Mitotic Cells (%),[2],100%
same,Population Normal (%),[2],74%
same,Population Pyknosed Nuclei (%),[2],4%
same,Population Tubulin-Different-Phenotype (%),[2],19%
same,Total Cell Count,[2],110
same,Population Apoptotic (%),[3],68% and 85%
same,Population Fragmented Nuclei (%),[3],15% and 25%
same,Population Healthy Nuclei (%),[3],6%
same,Population Hoechst High Intensity Objects (%),[3],5% and 7%
same,Population Membrane Permeable-Phenotype (%),[3],46% and 76%
same,Population Mitochondria Different-Phenotype (%),[3],92%
same,Population Mitotic Cells (%),[3],31% and 14%
same,Population Normal (%),[3],94% and 92%
same,Population Pyknosed Nuclei (%),[3],77% and 66%
same,Total Cell Count,[3],174 and 176
same,Population Apoptotic (%),[4],93% and 70%
same,Population Fragmented Nuclei (%),[4],35% and 26%
same,Population Healthy Nuclei (%),[4],7% and 13%
same,Population Membrane Permeable-Phenotype (%),[4],50% and 54%
same,Population Mitochondria Different-Phenotype (%),[4],100% and 81%
same,Population Normal (%),[4],78% and 93%
same,Population Pyknosed Nuclei (%),[4],57% and 60%
same,Population Tubulin-Different-Phenotype (%),[4],100% and 90%
same,Total Cell Count,[4],73
same,Population Apoptotic (%),[5],38%
same,Population Fragmented Nuclei (%),[5],10%
same,Population Healthy Nuclei (%),[5],81%
same,Population Hoechst High Intensity Objects (%),[5],3%
same,Population Membrane Permeable-Phenotype (%),[5],19%
same,Population Mitochondria Different-Phenotype (%),[5],16%
same,Population Mitotic Cells (%),[5],61%
same,Population Normal (%),[5],96%
same,Population Pyknosed Nuclei (%),[5],8%
same,Population Tubulin-Different-Phenotype (%),[5],14%
same,Total Cell Count,[5],148
same,Population Apoptotic (%),[6],44%
same,Population Fragmented Nuclei (%),[6],25%
same,Population Healthy Nuclei (%),[6],68%
same,Population Hoechst High Intensity Objects (%),[6],14%
same,Population Membrane Permeable-Phenotype (%),[6],12%
same,Population Mitochondria Different-Phenotype (%),[6],11%
same,Population Mitotic Cells (%),[6],55%
same,Population Normal (%),[6],85%
same,Population Pyknosed Nuclei (%),[6],5%
same,Population Tubulin-Different-Phenotype (%),[6],13%
same,Total Cell Count,[6],97
same,Population Apoptotic (%),[7],94% and 98%
same,Population Fragmented Nuclei (%),[7],31% and 18%
same,Population Healthy Nuclei (%),[7],4% and 9%
same,Population Hoechst High Intensity Objects (%),[7],12% and 23%
same,Population Membrane Permeable-Phenotype (%),[7],100%
same,Population Mitochondria Different-Phenotype (%),[7],100% and 80%
same,Population Mitotic Cells (%),[7],5% and 1%
same,Population Normal (%),[7],87% and 76%
same,Population Pyknosed Nuclei (%),[7],63% and 71%
same,Population Tubulin-Different-Phenotype (%),[7],100%
same,Total Cell Count,[7],171 and 213
same,Population Apoptotic (%),[8],100%
same,Population Fragmented Nuclei (%),[8],36% and 26%
same,Population Healthy Nuclei (%),[8],16%
same,Population Hoechst High Intensity Objects (%),[8],14% and 31%
same,Population Mitotic Cells (%),[8],0%
same,Population Normal (%),[8],85% and 68%
same,Population Pyknosed Nuclei (%),[8],59% and 58%
same,Population Tubulin-Different-Phenotype (%),[8],87%
same,Total Cell Count,[8],192 and 76
same,Population Apoptotic (%),[9],98%
same,Population Fragmented Nuclei (%),[9],32%
same,Population Healthy Nuclei (%),[9],6%
same,Population Hoechst High Intensity Objects (%),[9],26%
same,Population Membrane Permeable-Phenotype (%),[9],75%
same,Population Mitochondria Different-Phenotype (%),[9],100%
same,Population Mitotic Cells (%),[9],1%
same,Population Normal (%),[9],73%
same,Population Pyknosed Nuclei (%),[9],61%
same,Population Tubulin-Different-Phenotype (%),[9],100%
same,Total Cell Count,[9],154
same,Population Apoptotic (%),[10],100%
same,Population Fragmented Nuclei (%),[10],28%
same,Population Healthy Nuclei (%),[10],50%
same,Population Hoechst High Intensity Objects (%),[10],44%
same,Population Membrane Permeable-Phenotype (%),[10],100%
same,Population Mitotic Cells (%),[10],0%
same,Population Normal (%),[10],55%
same,Population Pyknosed Nuclei (%),[10],21%
same,Total Cell Count,[10],77
